From ChEMBL document CHEMBL1126160, “Synthesis and structure-activity relationships of 7-diazabicycloalkylquinolones, including danofloxacin, a new quinolone antibacterial agent for veterinary medicine” (J Med Chem, 1992)
Converted amounts (≈) assume the structure as drawn.

Assays:
Format in all cases: functional
[1] = tested on: Actinobacillus pleuropneumoniae; experiment: In vitro antibacterial activity against anaerobically grown Actinobacillus pleuropneumoniae ([…])
Summary of the method: (§1)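 Agar dilution MICs. Anaerobic strains were tested on tryptose agar with 5% bovine blood and incubated 48 h at 39 °C in an anaerobe chamber under N2/CO2/H2 (80:10:10).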

Trueperella pyogenes = experiment: In vitro antibacterial activity against anaerobically grown Actinomyces pyogenes (14D002); summary of the method: as §1
Phocaeicola vulgatus = experiment: In vitro antibacterial activity against anaerobically grown Bacteroides vulgatus (78D029); summary of the method: as §1
[2] = tested on: Bordetella bronchiseptica; experiment: In vitro antibacterial activity against aerobically grown Bordetella bronchiseptica (73A009)
Summary of the method: (§2)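 Agar dilution MICs. Aerobic strains were tested on brain heart infusion agar and incubated aerobically at 37 °C for 18–20 h.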

Escherichia coli [3] = experiment: In vitro antibacterial activity against aerobically grown Escherichia coli (51A538); summary of the method: as §2
Escherichia coli [4] = experiment: Escherichia coli DNA cleavage endpoint value which is the minimum amount required (in micro g/mL) to induce detectable cleavage of supercoiled pBR322 substrate to linear form (gyrase); settings: read-out: MIC
Summary of the method: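 DNA gyrase A and B subunits were purified from E. coli overproducers. About 2 units of holoenzyme were incubated with pBR322 in Tris-HCl pH 7.5 containing MgCl2, spermidine, DTT, 0.2 mM ATP, BSA and tRNA. Drug was added as 2-fold serial dilutions, and reactions ran for 60 min at 25 °C. Reactions were stopped with SDS and proteinase K, then run on agarose and stained with ethidium. The endpoint was the lowest concentration giving detectable linear DNA.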

[5] = In vitro antibacterial activity against Aerobically grown Pasteurella haemolytica (59B018); settings: Mannheimia haemolytica; summary of the method: as §2
Pasteurella multocida = experiment: In vitro antibacterial activity against aerobically grown Pasteurella multocida (59A006); summary of the method: as §2
Salmonella enterica = experiment: In vitro antibacterial activity against aerobically grown Salmonella choleraesuis (58B015)
Staphylococcus aureus = experiment: In vitro antibacterial activity against aerobically grown Staphylococcus aureus (54B004); summary of the method: as §2
[6] = In vitro evaluation for antibacterial activity against anaerobically grown Treponema hyodysenteriae (94A007); settings: Brachyspira hyodysenteriae
Clostridium perfringens = experiment: microbe, parasite or virus in culture

Compound: CN1[C@@H]2CCC[C@H]1CN(c1cc3c(cc1F)c(=O)c(C(=O)O)cn3C1CC1)C2.Cl
- MIC [1]: 0.1 µg/mL
- MIC (Trueperella pyogenes): 3.13 µg/mL
- MIC (Phocaeicola vulgatus): 1.56 µg/mL
- MIC [2]: 1.56 µg/mL
- MIC (Escherichia coli [3]): 0.39 µg/mL
- minimum concentration inducing gyrase-mediated DNA cleavage (Escherichia coli [4]): 1.56 µg/mL
- MIC [5]: 0.2 µg/mL
- MIC (Pasteurella multocida): 0.05 µg/mL
- MIC (Salmonella enterica): 0.39 µg/mL
- MIC (Staphylococcus aureus): 0.2 µg/mL
- MIC [6]: > 3.13 µg/mL
- MIC (Clostridium perfringens): 0.39 µg/mL

Compound: CN1[C@@H]2CC[C@H]1CN(c1cc3c(cc1F)c(=O)c(C(=O)O)cn3CCF)C2.Cl.O
- MIC [1]: 0.1 µg/mL
- MIC (Phocaeicola vulgatus): 6.25 µg/mL
- MIC [2]: 3.13 µg/mL
- MIC (Escherichia coli [3]): 0.2 µg/mL
- minimum concentration inducing gyrase-mediated DNA cleavage (Escherichia coli [4]): 3.12 µg/mL
- MIC [5]: 0.2 µg/mL
- MIC (Pasteurella multocida): 0.2 µg/mL
- MIC (Salmonella enterica): 0.39 µg/mL
- MIC (Staphylococcus aureus): 0.2 µg/mL
- MIC [6]: 3.13 µg/mL
- MIC (Clostridium perfringens): 0.39 µg/mL

Compound: CN1[C@@H]2CC[C@H]1CN(c1cc3c(cc1F)c(=O)c(C(=O)O)cn3-c1ccc(F)cc1)C2.Cl.O
- MIC [1]: 0.78 µg/mL
- MIC (Trueperella pyogenes): > 3.13 µg/mL
- MIC (Phocaeicola vulgatus): 0.78 µg/mL
- MIC [2]: > 1.56 µg/mL
- MIC (Escherichia coli [3]): 1.56 µg/mL
- MIC [5]: 0.78 µg/mL
- MIC (Pasteurella multocida): 0.2 µg/mL
- MIC (Salmonella enterica): > 1.56 µg/mL
- MIC (Staphylococcus aureus): 0.78 µg/mL
- MIC [6]: 1.56 µg/mL
- MIC (Clostridium perfringens): 3.13 µg/mL

Compound: Cl.O.O=C(O)c1cn(CCF)c2c(F)c(N3CCN4CCC3CC4)c(F)cc2c1=O
- MIC [1]: < 0.05 µg/mL
- MIC (Trueperella pyogenes): 3.13 µg/mL
- MIC (Phocaeicola vulgatus): 6.25 µg/mL
- MIC [2]: 6.25 µg/mL
- MIC (Escherichia coli [3]): 0.39 µg/mL
- minimum concentration inducing gyrase-mediated DNA cleavage (Escherichia coli [4]): 0.19 µg/mL
- MIC [5]: < 0.05 µg/mL
- MIC (Pasteurella multocida): 0.2 µg/mL
- MIC (Salmonella enterica): 0.2 µg/mL
- MIC (Staphylococcus aureus): 0.78 µg/mL
- MIC [6]: 6.25 µg/mL
- MIC (Clostridium perfringens): 0.78 µg/mL

Compound: C=Cn1cc(C(=O)O)c(=O)c2cc(F)c(N3CCN4CCC3CC4)cc21
- MIC [1]: 0.02 µg/mL (≈ 0.056 µM)
- MIC (Trueperella pyogenes): 3.13 µg/mL (≈ 8.76 µM)
- MIC (Phocaeicola vulgatus): 3.13 µg/mL (≈ 8.76 µM)
- MIC [2]: 1.56 µg/mL (≈ 4.37 µM)
- MIC (Escherichia coli [3]): 0.1 µg/mL (≈ 0.28 µM)
- minimum concentration inducing gyrase-mediated DNA cleavage (Escherichia coli [4]): 0.39 µg/mL
- MIC [5]: 0.05 µg/mL (≈ 0.14 µM)
- MIC (Pasteurella multocida): 0.05 µg/mL (≈ 0.14 µM)
- MIC (Salmonella enterica): 0.1 µg/mL (≈ 0.28 µM)
- MIC (Staphylococcus aureus): 0.2 µg/mL (≈ 0.56 µM)
- MIC [6]: 0.39 µg/mL (≈ 1.09 µM)
- MIC (Clostridium perfringens): 0.2 µg/mL (≈ 0.56 µM)

Compound: CN1C[C@@H]2C[C@H]1CN2c1c(F)cc2c(=O)c(C(=O)O)cn(C3CC3)c2c1F
- MIC [1]: < 0.05 µg/mL
- MIC (Trueperella pyogenes): 0.78 µg/mL (≈ 2.08 µM)
- MIC (Phocaeicola vulgatus): 3.12 µg/mL (≈ 8.31 µM)
- MIC [2]: 0.39 µg/mL (≈ 1.04 µM)
- MIC (Escherichia coli [3]): < 0.05 µg/mL
- minimum concentration inducing gyrase-mediated DNA cleavage (Escherichia coli [4]): 0.39 µg/mL
- MIC [5]: < 0.05 µg/mL
- MIC (Pasteurella multocida): < 0.05 µg/mL
- MIC (Staphylococcus aureus): 0.1 µg/mL (≈ 0.266 µM)
- MIC [6]: 1.56 µg/mL (≈ 4.16 µM)
- MIC (Clostridium perfringens): 3.12 µg/mL (≈ 8.31 µM)

Compound: CN1C[C@@H]2C[C@H]1CN2c1c(F)cc2c(=O)c(C(=O)O)cn(-c3ccc(F)cc3F)c2c1F
- MIC [1]: 0.1 µg/mL (≈ 0.224 µM)
- MIC (Trueperella pyogenes): 1.56 µg/mL (≈ 3.49 µM)
- MIC (Phocaeicola vulgatus): 1.56 µg/mL (≈ 3.49 µM)
- MIC [2]: > 1.56 µg/mL
- MIC (Escherichia coli [3]): 0.2 µg/mL (≈ 0.447 µM)
- minimum concentration inducing gyrase-mediated DNA cleavage (Escherichia coli [4]): 0.78 µg/mL
- MIC [5]: 0.1 µg/mL (≈ 0.224 µM)
- MIC (Pasteurella multocida): 0.02 µg/mL (≈ 0.0447 µM)
- MIC (Salmonella enterica): 0.39 µg/mL (≈ 0.872 µM)
- MIC (Staphylococcus aureus): 0.2 µg/mL (≈ 0.447 µM)
- MIC [6]: > 3.13 µg/mL
- MIC (Clostridium perfringens): 0.39 µg/mL (≈ 0.872 µM)

Compound: CN1C2CC[C@@H]1CCN(c1cc3c(cc1F)c(=O)c(C(=O)O)cn3CCF)C2
- MIC [1]: 0.39 µg/mL (≈ 0.996 µM)
- MIC (Trueperella pyogenes): > 3.13 µg/mL
- MIC (Phocaeicola vulgatus): > 3.13 µg/mL
- MIC [2]: 1.56 µg/mL (≈ 3.99 µM)
- MIC (Escherichia coli [3]): 1.56 µg/mL (≈ 3.99 µM)
- minimum concentration inducing gyrase-mediated DNA cleavage (Escherichia coli [4]): 3.12 µg/mL
- MIC [5]: 1.56 µg/mL (≈ 3.99 µM)
- MIC (Pasteurella multocida): 0.39 µg/mL (≈ 0.996 µM)
- MIC (Salmonella enterica): > 1.56 µg/mL
- MIC (Staphylococcus aureus): 0.78 µg/mL (≈ 1.99 µM)
- MIC [6]: > 3.13 µg/mL
- MIC (Clostridium perfringens): 1.56 µg/mL (≈ 3.99 µM)

Compound: CN1[C@@H]2CC[C@H]1CN(c1c(F)cc3c(=O)c(C(=O)O)cn(C4CC4)c3c1Cl)C2
- MIC [1]: 0.2 µg/mL (≈ 0.493 µM)
- MIC (Trueperella pyogenes): 3.13 µg/mL (≈ 7.71 µM)
- MIC (Phocaeicola vulgatus): 0.78 µg/mL (≈ 1.92 µM)
- MIC [2]: > 1.56 µg/mL
- MIC (Escherichia coli [3]): 0.39 µg/mL (≈ 0.961 µM)
- minimum concentration inducing gyrase-mediated DNA cleavage (Escherichia coli [4]): 1.56 µg/mL
- MIC [5]: 0.2 µg/mL (≈ 0.493 µM)
- MIC (Pasteurella multocida): 0.05 µg/mL (≈ 0.123 µM)
- MIC (Salmonella enterica): 0.78 µg/mL (≈ 1.92 µM)
- MIC (Staphylococcus aureus): 0.39 µg/mL (≈ 0.961 µM)
- MIC [6]: > 3.13 µg/mL
- MIC (Clostridium perfringens): 0.78 µg/mL (≈ 1.92 µM)

Compound: CN1C2CC[C@@H]1CCN(c1nc3c(cc1F)c(=O)c(C(=O)O)cn3C1CC1)C2
- MIC [1]: 0.2 µg/mL (≈ 0.518 µM)
- MIC (Trueperella pyogenes): > 3.13 µg/mL
- MIC (Phocaeicola vulgatus): > 3.13 µg/mL
- MIC [2]: 0.78 µg/mL (≈ 2.02 µM)
- MIC (Escherichia coli [3]): 0.39 µg/mL (≈ 1.01 µM)
- minimum concentration inducing gyrase-mediated DNA cleavage (Escherichia coli [4]): 3.12 µg/mL
- MIC [5]: 0.39 µg/mL (≈ 1.01 µM)
- MIC (Pasteurella multocida): 0.1 µg/mL (≈ 0.259 µM)
- MIC (Salmonella enterica): 0.78 µg/mL (≈ 2.02 µM)
- MIC (Staphylococcus aureus): 0.78 µg/mL (≈ 2.02 µM)
- MIC [6]: 3.13 µg/mL (≈ 8.1 µM)
- MIC (Clostridium perfringens): 0.78 µg/mL (≈ 2.02 µM)

Compound: CNn1cc(C(=O)O)c(=O)c2cc(F)c(N3CCN4CCC3CC4)cc21
- MIC [1]: < 0.05 µg/mL
- MIC (Trueperella pyogenes): 6.25 µg/mL (≈ 17.3 µM)
- MIC (Phocaeicola vulgatus): > 25 µg/mL
- MIC [2]: 12.5 µg/mL (≈ 34.7 µM)
- MIC (Escherichia coli [3]): 0.39 µg/mL (≈ 1.08 µM)
- minimum concentration inducing gyrase-mediated DNA cleavage (Escherichia coli [4]): 1.56 µg/mL
- MIC [5]: 0.1 µg/mL (≈ 0.277 µM)
- MIC (Pasteurella multocida): 0.1 µg/mL (≈ 0.277 µM)
- MIC (Salmonella enterica): 1.56 µg/mL (≈ 4.33 µM)
- MIC (Staphylococcus aureus): 1.56 µg/mL (≈ 4.33 µM)
- MIC [6]: 3.13 µg/mL (≈ 8.69 µM)
- MIC (Clostridium perfringens): 0.78 µg/mL (≈ 2.16 µM)
